Calls of active or inactive are those of the source. No cut-off for these calls is given here.
Legend:
Mus musculus [1] = assay: Toxicity in Balb/c mouse assessed as changes in blood cell parameters at 150 mg/kg, ip dosed daily for 3 days using compound formulated in Solutol HS15 and ethyl alcohol measured after 48 hrs; format: organism-based; parameters: dose 150 mg/kg, route intraperitoneal; conditions: in vivo
Intestine = assay: Drug level in intestine of Balb/c mouse xenografted with human Calu3 cells assessed as aldehyde metabolite level at 60 mg/kg, iv using compound formulated in Solutol HS15 and ethyl alcohol measured after 24 hrs by HPLC/MS method; format: ADME, organism-based, Calu-3; parameters: dose 60 mg/kg, route intravenous; conditions: in vivo
Procedure, shortened: (§1)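 Nude mice bearing subcutaneous Calu3 xenografts, 1 mouse per treatment group. Organs and tumor were taken 24 h later and kept at −80°C, then homogenized in methanol (50 mg/ml) on ice. Homogenate was extracted with acetonitrile containing 0.2% formic acid plus an internal standard, centrifuged, and the supernatant analyzed by HPLC/MS.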

[2] = Stability in powder form at 4 degC to 37 degC after 1 to 14 days by HPLC method; format: physicochemical
Procedure, shortened: (§2)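 Powders were kept at 4°C, room temperature (21°C) or 37°C and sampled for up to 90 days. Each aliquot was dissolved in DMSO, diluted with 9 volumes acetonitrile, and analyzed by HPLC for purity.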

[3] = Stability in powder form in non-evacuated chambers at 37 degC after 1 to 14 days by HPLC method; format: physicochemical; procedure, shortened: as §2
[4] = Stability in injectable solution with Solutol HS15 and ethyl alcohol and 0.9% NaCl assessed as drug hydrolysis within 7 hrs at room temperature by HPLC method; format: physicochemical; conditions: 7 h
Mus musculus [5] = assay: Toxicity in Balb/c mouse assessed as serum ALT level at 150 mg/kg, ip dosed daily for 3 days using compound formulated in Solutol HS15 and ethyl alcohol measured on day 6; format: organism-based; parameters: dose 150 mg/kg, route intraperitoneal; conditions: in vivo, 72 h
Liver = assay: Drug level in liver of Balb/c mouse xenografted with human Calu3 cells assessed as aldehyde metabolite level at 60 mg/kg, iv using compound formulated in Solutol HS15 and ethyl alcohol measured after 24 hrs by HPLC/MS method; format: ADME, organism-based, Calu-3; parameters: dose 60 mg/kg, route intravenous; conditions: in vivo; procedure, shortened: as §1
[6] = Drug level in tumor of Balb/c mouse xenografted with human Calu3 cells at 60 mg/kg, iv using compound formulated in Solutol HS15 and ethyl alcohol measured after 24 hrs by HPLC/MS method; format: ADME, organism-based, Neoplasm, Calu-3; parameters: dose 60 mg/kg, route intravenous; conditions: read-out: Drug uptake; procedure, shortened: as §1
[7] = Drug level in lung of Balb/c mouse xenografted with human Calu3 cells at 60 mg/kg, iv using compound formulated in Solutol HS15 and ethyl alcohol measured after 24 hrs by HPLC/MS method; format: ADME, organism-based, Calu-3; parameters: dose 60 mg/kg, route intravenous; conditions: read-out: Drug uptake; procedure, shortened: as §1
[8] = Stability in injectable solution with Solutol HS15 and ethyl alcohol and 0.9% NaCl assessed as drug hydrolysis within 7 hrs at 37 degC by HPLC method; format: physicochemical; conditions: read-out: Drug degradation
Mus musculus [9] = assay: Toxicity in Balb/c mouse assessed as serum ALP level at 25 mg/kg, ip dosed daily for 8 days using compound formulated in Solutol HS15 and ethyl alcohol measured on day 6; format: organism-based; parameters: dose 25 mg/kg, route intraperitoneal; conditions: in vivo, 192 h
Tumour = assay: Drug level in tumor of Balb/c mouse xenografted with human Calu3 cells assessed as aldehyde metabolite level at 60 mg/kg, iv using compound formulated in Solutol HS15 and ethyl alcohol measured after 24 hrs by HPLC/MS method; format: ADME, organism-based, Neoplasm, Calu-3; parameters: dose 60 mg/kg, route intravenous; conditions: in vivo; procedure, shortened: as §1
Calu-3 = assay: Anticancer activity against human Calu3 cells at 0.03 to 30 uM by sulforhodamine B assay; format: functional, cell-based
Procedure, shortened: (§3)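 Sulforhodamine B viability assay on lung cancer cells exposed to a range of compound concentrations for 3 days. Untreated reference: DMSO-treated cells set as 100. Values are mean ± SD of quadruplicate wells.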

NCI-H1299 = assay: Anticancer activity against human H1299 cells at 0.03 to 30 uM by sulforhodamine B assay; format: functional, cell-based; procedure, shortened: as §3
[10] = Drug level in intestine of Balb/c mouse xenografted with human Calu3 cells at 60 mg/kg, iv using compound formulated in Solutol HS15 and ethyl alcohol measured after 24 hrs by HPLC/MS method; format: ADME, organism-based, Calu-3; parameters: dose 60 mg/kg, route intravenous; conditions: read-out: Drug uptake; procedure, shortened: as §1
Mus musculus [11] = assay: Toxicity in Balb/c mouse assessed as serum ALT level at 25 mg/kg, ip dosed daily for 8 days using compound formulated in Solutol HS15 and ethyl alcohol measured on day 6; format: organism-based; parameters: dose 25 mg/kg, route intraperitoneal; conditions: in vivo, 192 h
Mus musculus [12] = assay: Toxicity in Balb/c mouse assessed as serum AST level at 150 mg/kg, ip dosed daily for 3 days using compound formulated in Solutol HS15 and ethyl alcohol measured on day 6; format: organism-based; parameters: dose 150 mg/kg, route intraperitoneal; conditions: in vivo, 72 h
Lung = assay: Drug level in lung of Balb/c mouse xenografted with human Calu3 cells assessed as aldehyde metabolite level at 60 mg/kg, iv using compound formulated in Solutol HS15 and ethyl alcohol measured after 24 hrs by HPLC/MS method; format: ADME, organism-based, Calu-3; parameters: dose 60 mg/kg, route intravenous; conditions: in vivo; procedure, shortened: as §1
Mus musculus [13] = assay: Toxicity in Balb/c mouse assessed as serum ALP level at 150 mg/kg, ip dosed daily for 3 days using compound formulated in Solutol HS15 and ethyl alcohol measured on day 6; format: organism-based; parameters: dose 150 mg/kg, route intraperitoneal; conditions: in vivo, 72 h
Kidney = assay: Drug level in kidney of Balb/c mouse xenografted with human Calu3 cells assessed as aldehyde metabolite level at 60 mg/kg, iv using compound formulated in Solutol HS15 and ethyl alcohol measured after 24 hrs by HPLC/MS method; format: ADME, organism-based, Calu-3; parameters: dose 60 mg/kg, route intravenous; conditions: in vivo; procedure, shortened: as §1
NCI-H157 = assay: Anticancer activity against human NCI-H157 cells at 0.03 to 30 uM by sulforhodamine B assay; format: functional, cell-based; procedure, shortened: as §3
[14] = Stability in stock solution with Solutol HS15 and ethyl alcohol solvent at room temperature by HPLC method; format: physicochemical
Procedure, shortened: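 Stock solutions were made by dissolving compound in 75% (w/v) Solutol HS15 in ethanol (about 20% v/v ethanol). Final concentrations were 8 mg/ml for prodrug and 5 mg/ml for parent. Stocks were stored at 4°C or room temperature; aliquots were frozen at −20°C before HPLC.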

Mus musculus [15] = assay: Toxicity in Balb/c mouse assessed as histopathological changes in liver at 150 mg/kg, ip dosed once using compound formulated in Solutol HS15 and ethyl alcohol measured after 48 hrs; conditions: in vivo
[16] = Stability in powder form in non-evacuated chambers at 37 degC after 14 days by HPLC method; format: physicochemical; conditions: read-out: Stability; procedure, shortened: as §2
NCI-H460 = assay: Anticancer activity against human H460 cells at 0.03 to 30 uM by sulforhodamine B assay; format: functional, cell-based; procedure, shortened: as §3
Spleen = assay: Drug level in spleen of Balb/c mouse xenografted with human Calu3 cells assessed as aldehyde metabolite level at 60 mg/kg, iv using compound formulated in Solutol HS15 and ethyl alcohol measured after 24 hrs by HPLC/MS method; format: ADME, organism-based, Calu-3; parameters: dose 60 mg/kg, route intravenous; conditions: in vivo; procedure, shortened: as §1
Mus musculus [17] = assay: Toxicity in Balb/c mouse assessed as serum AST level at 25 mg/kg, ip dosed daily for 8 days using compound formulated in Solutol HS15 and ethyl alcohol; conditions: in vivo, 192 h
Mus musculus [18] = assay: Toxicity in Balb/c mouse assessed as mortality at 150 mg/kg, ip dosed daily for 3 days using compound formulated in Solutol HS15 and ethyl alcohol measured on day 5; format: organism-based; parameters: dose 150 mg/kg, route intraperitoneal; conditions: in vivo, 72 h
Mus musculus [19] = assay: Toxicity in Balb/c mouse assessed as mortality level at 300 mg/kg, ip using compound formulated in Solutol HS15 and ethyl alcohol measured after 3 days; format: organism-based; parameters: dose 300 mg/kg, route intraperitoneal; conditions: in vivo, 72 h
Procedure, shortened: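 Acute toxicity: 3 Balb/c mice (7–8 weeks) per group, given i.p. 300 mg/kg on day 1 and again on day 2. Deaths were recorded by day; survivors were followed for 2 weeks.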

[20] = Half life in Balb/c mouse at 25 mg/kg, iv using compound formulated in Solutol HS15 and ethyl alcohol by HPLC/MS method; format: ADME, organism-based; parameters: dose 25 mg/kg, route intravenous; conditions: in vivo
Procedure, shortened: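 Balb/c mice received 25 mg/kg by tail vein in Solutol HS15/ethanol vehicle. Blood was drawn from the tail vein at 0, 1, 2, 3.5, 7 and 24 h, 3 mice per time point, into lithium-heparin tubes. Plasma (50 µl) was precipitated with 150 µl acetonitrile containing 0.2% formic acid and internal standard, iced 15 min, centrifuged, and the supernatant analyzed by HPLC/MS for parent and released drug.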

OCc1cn(Cc2cccc(Cl)c2)c2ccccc12
Activity (Mus musculus [1]): Non-toxic
Drug uptake (Intestine): 30.1 µg/g
Stability [2]: Stable
Stability [3]: Unstable
Stability [4]: Stable
Activity (Mus musculus [5]): 1936 U/L
Drug uptake (Liver): 25 µg/g
concentration at 24 h [6]: 4200 ng/g
concentration at 24 h [7]: 4200 ng/g
degraded at 7 h [8]: > 20%
Activity (Mus musculus [9]): 44 U/L
Drug uptake (Tumour): 1.7 µg/g
Activity (Calu-3): Active
Activity (NCI-H1299): inactive
concentration at 24 h [10]: 14300 ng/g
Activity (Mus musculus [11]): 80.3 U/L
Activity (Mus musculus [12]): 4045 U/L
Drug uptake (Lung): 34.3 µg/g
Activity (Mus musculus [13]): 3 U/L
Drug uptake (Kidney): 31 µg/g
Activity (NCI-H157): Active
Stability [14]: 1 weeks
Activity (Mus musculus [15]): Toxic
remaining at 336 h [16]: < 5%
Activity (NCI-H460): Active
Drug uptake (Spleen): 19.9 µg/g
Activity (Mus musculus [17]): 206.7 U/L
Activity (Mus musculus [18]): Toxic
Activity (Mus musculus [19]): Toxic
half-life [20]: 30 min

Reference: ChEMBL document CHEMBL3351236, “Prodrug oncrasin-266 improves the stability, pharmacokinetics, and safety of NSC-743380” (Bioorg Med Chem, 2014)
